Reference: paper PMC9099118 (Clinical and Translational Science, 2022)
Entries after “also recorded” stand apart in the source; their conditions may differ.

Experiments:
[1] = Phase I safety: adverse events, Part A; assay type: in vivo, human; conditions: for Related AE / Total number of participants with at least one AE / Upper respiratory tract infection / Cough / Headache: n (%)
[2] = Phase I safety: laboratory tests; assay type: in vivo, human
In short: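 Healthy volunteers in single- and multiple-ascending inhaled-dose cohorts, randomized against placebo and blinded to investigator and subject. All dosed subjects were analysed. Change from baseline was assessed in vital signs, 12-lead ECG, spirometry and laboratory tests. Lab monitoring for JAK-related toxicity covered reticulocyte counts, lymphocyte subsets and fasting lipids.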

[3] = assay type: in vivo, human
In short: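 Open-label single-dose study in 12 healthy volunteers. Each inhaled 1 mg test compound, with 99mTc surface-associated with the powder and blended with lactose, from a capsule dry-powder inhaler (60 L/min at 4 kPa). 81mKr ventilation and 57Co transmission scans were taken before dosing. Counts were corrected for decay, background and attenuation. Lung deposition was expressed as % of emitted dose (sum of lung, oropharynx, mouthwash, stomach and exhalation filter counts). Device and capsule residue was expressed as % of loaded dose. PI (outer/inner ratio) and sC/P were normalized to 81mKr.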

[4] = Scintigraphy study: plasma PK and safety; assay type: in vivo, human; conditions: single 1 mg radiolabeled dose
JAK1 = conditions: cited from earlier work
rat model of asthma = conditions: inhalation dosing; cited from earlier work
[5] = system: fractional exhaled nitric oxide (FeNO); conditions: patients with mild asthma, inhaled; cited from earlier work
[6] = Part B MAD, 15 mg b.i.d. (n = 6)

SMILES: CN(CCC#N)C1CCN(C(=O)Cn2cc(NC(=O)c3cnn4cccnc34)c(-c3cc(Cl)ccc3OC(F)F)n2)CC1 [GDC‐0214]
- AE leading to withdrawal from treatment ([1]; Part A SAD, 0.15 mg (n = 3)): 0
- Serious AE ([1]; Part A SAD, 0.15 mg (n = 3)): 0
- Total number of AEs ([1]; Part A SAD, 0.15 mg (n = 3)): 1
- Total number of deaths ([1]; Part A SAD, 0.15 mg (n = 3)): 0
- Total number of participants withdrawn from study due to an AE ([1]; Part A SAD, 0.15 mg (n = 3)): 0
- Related AE ([1]; Part A SAD, 0.15 mg (n = 3)): 0
- Total number of participants with at least one AE ([1]; Part A SAD, 0.15 mg (n = 3)): 1 (33.3%)
- Upper respiratory tract infection ([1]; Part A SAD, 0.15 mg (n = 3)): 0
- AE leading to withdrawal from treatment ([1]; Part A SAD, 0.5 mg (n = 3)): 0
- Serious AE ([1]; Part A SAD, 0.5 mg (n = 3)): 0
- Total number of AEs ([1]; Part A SAD, 0.5 mg (n = 3)): 3
- Total number of deaths ([1]; Part A SAD, 0.5 mg (n = 3)): 0
- Total number of participants withdrawn from study due to an AE ([1]; Part A SAD, 0.5 mg (n = 3)): 0
- Related AE ([1]; Part A SAD, 0.5 mg (n = 3)): 0
- Total number of participants with at least one AE ([1]; Part A SAD, 0.5 mg (n = 3)): 2 (66.7%)
- Upper respiratory tract infection ([1]; Part A SAD, 0.5 mg (n = 3)): 0
- AE leading to withdrawal from treatment ([1]; Part A SAD, 1.5 mg (n = 6)): 0
- Serious AE ([1]; Part A SAD, 1.5 mg (n = 6)): 0
- Total number of AEs ([1]; Part A SAD, 1.5 mg (n = 6)): 5
- Total number of deaths ([1]; Part A SAD, 1.5 mg (n = 6)): 0
- Total number of participants withdrawn from study due to an AE ([1]; Part A SAD, 1.5 mg (n = 6)): 0
- Related AE ([1]; Part A SAD, 1.5 mg (n = 6)): 1 (16.7%)
- Total number of participants with at least one AE ([1]; Part A SAD, 1.5 mg (n = 6)): 3 (50.0%)
- AE leading to withdrawal from treatment ([1]; Part A SAD, 5 mg (n = 6)): 0
- Serious AE ([1]; Part A SAD, 5 mg (n = 6)): 0
- Total number of AEs ([1]; Part A SAD, 5 mg (n = 6)): 2
- Total number of deaths ([1]; Part A SAD, 5 mg (n = 6)): 0
- Total number of participants withdrawn from study due to an AE ([1]; Part A SAD, 5 mg (n = 6)): 0
- Related AE ([1]; Part A SAD, 5 mg (n = 6)): 0
- Total number of participants with at least one AE ([1]; Part A SAD, 5 mg (n = 6)): 2 (33.3%)
- Upper respiratory tract infection ([1]; Part A SAD, 5 mg (n = 6)): 0
- AE leading to withdrawal from treatment ([1]; Part A SAD, 15 mg (n = 6)): 0
- Serious AE ([1]; Part A SAD, 15 mg (n = 6)): 0
- Total number of AEs ([1]; Part A SAD, 15 mg (n = 6)): 4
- Total number of deaths ([1]; Part A SAD, 15 mg (n = 6)): 0
- Total number of participants withdrawn from study due to an AE ([1]; Part A SAD, 15 mg (n = 6)): 0
- Related AE ([1]; Part A SAD, 15 mg (n = 6)): 1 (16.7%)
- Total number of participants with at least one AE ([1]; Part A SAD, 15 mg (n = 6)): 4 (66.7%)
- Upper respiratory tract infection ([1]; Part A SAD, 15 mg (n = 6)): 0
- Total number of participants with at least one AE ([1]; Part B MAD, 1 mg q.d. 14 days (n = 6)): 6 (100%)
- AE leading to withdrawal from treatment ([1]; Part B MAD, 1 mg q.d. (n = 6)): 0
- Related serious AE ([1]; Part B MAD, 1 mg q.d. (n = 6)): 0
- Serious AE ([1]; Part B MAD, 1 mg q.d. (n = 6)): 0
- Total number of AEs ([1]; Part B MAD, 1 mg q.d. (n = 6)): 6
- Total number of deaths ([1]; Part B MAD, 1 mg q.d. (n = 6)): 0
- Total number of participants withdrawn from study due to an AE ([1]; Part B MAD, 1 mg q.d. (n = 6)): 0
- Cough ([1]; Part B MAD, 1 mg q.d. (n = 6)): 0
- Headache ([1]; Part B MAD, 1 mg q.d. (n = 6)): 1 (16.7%)
- Related AE ([1]; Part B MAD, 1 mg q.d. (n = 6)): 0
- Upper respiratory tract infection ([1]; Part B MAD, 1 mg q.d. (n = 6)): 2 (33.3%)
- Total number of participants with at least one AE ([1]; Part B MAD, 3 mg q.d. 14 days (n = 6)): 4 (66.7%)
- AE leading to withdrawal from treatment ([1]; Part B MAD, 3 mg q.d. (n = 6)): 0
- Related serious AE ([1]; Part B MAD, 3 mg q.d. (n = 6)): 0
- Serious AE ([1]; Part B MAD, 3 mg q.d. (n = 6)): 0
- Total number of AEs ([1]; Part B MAD, 3 mg q.d. (n = 6)): 11
- Total number of deaths ([1]; Part B MAD, 3 mg q.d. (n = 6)): 0
- Total number of participants withdrawn from study due to an AE ([1]; Part B MAD, 3 mg q.d. (n = 6)): 0
- Cough ([1]; Part B MAD, 3 mg q.d. (n = 6)): 1 (16.7%)
- Headache ([1]; Part B MAD, 3 mg q.d. (n = 6)): 2 (33.3%)
- Related AE ([1]; Part B MAD, 3 mg q.d. (n = 6)): 1 (16.7%)
- Upper respiratory tract infection ([1]; Part B MAD, 3 mg q.d. (n = 6)): 3 (50.0%)
- Total number of participants with at least one AE ([1]; Part B MAD, 10 mg q.d. 14 days (n = 6)): 6 (100%)
- AE leading to withdrawal from treatment ([1]; Part B MAD, 10 mg q.d. (n = 6)): 0
- Related serious AE ([1]; Part B MAD, 10 mg q.d. (n = 6)): 0
- Serious AE ([1]; Part B MAD, 10 mg q.d. (n = 6)): 0
- Total number of AEs ([1]; Part B MAD, 10 mg q.d. (n = 6)): 13
- Total number of deaths ([1]; Part B MAD, 10 mg q.d. (n = 6)): 0
- Total number of participants withdrawn from study due to an AE ([1]; Part B MAD, 10 mg q.d. (n = 6)): 0
- Cough ([1]; Part B MAD, 10 mg q.d. (n = 6)): 0
- Headache ([1]; Part B MAD, 10 mg q.d. (n = 6)): 0
- Related AE ([1]; Part B MAD, 10 mg q.d. (n = 6)): 0
- Upper respiratory tract infection ([1]; Part B MAD, 10 mg q.d. (n = 6)): 2 (33.3%)
- Total number of participants with at least one AE ([1]; Part B MAD, 15 mg b.i.d. 14 days (n = 6)): 4 (66.7%)
- AE leading to withdrawal from treatment [1, 6]: 0
- Related serious AE [1, 6]: 0
- Serious AE [1, 6]: 0
- Total number of AEs [1, 6]: 8
- Total number of deaths [1, 6]: 0
- Total number of participants withdrawn from study due to an AE [1, 6]: 0
- Cough [1, 6]: 0
- Headache [1, 6]: 2 (33.3%)
- Related AE [1, 6]: 0
- Upper respiratory tract infection [1, 6]: 0
- severity of adverse events ([1]; after single and multiple doses, all adverse events): mild or moderate
- safety and tolerability ([1]; up to a single dose of 15 mg or multiple doses up to 15 mg b.i.d. for 14 days): safe and well tolerated
- changes in laboratory parameters, ECGs, or vital signs ([2]; Parts A and B): no clinically relevant changes
- changes in CD4T cells, CD8T cells, or B cells ([2]; compared to placebo, GDC-0214-treated cohorts): no significant changes
- changes from baseline in levels of NK cells, reticulocytes, or low-density lipoprotein cholesterol ([2]; indicators of systemic effects of JAK1 inhibition): no significant changes
- mean emitted dose ([3]; capsule emptying, of loaded dose, 1 mg capsule): approximately 81%
- calculated mean dose deposited in the lungs ([3]; from a single capsule (1 mg)): approximately 0.41 mg
- Regional airway deposition ratio, PI (penetration index) ([3]; normalized for 81mKr gas distribution, mean (CV%), listed as radiolabeled GDC‐0214): 0.76 (30.47%)
- % Emitted dose, Exhaled ([3]; single inhaled 1 mg radiolabeled dose, after the breath-hold, mean): 0.74%
- tolerability [4]: well tolerated
- plasma protein binding-corrected cellular 50% inhibitory concentration of JAK1 (JAK1): 97,000 pg/mL
- eosinophil recruitment (rat model of asthma): suppressed
- fractional exhaled nitric oxide (FeNO) [5]: reduced; also recorded: dose‐dependent decreases
